Consider 1 compound from ChEMBL document CHEMBL4433206, “Novel Lysine-Based Thioureas as Mechanism-Based Inhibitors of Sirtuin 2 (SIRT2) with Anticancer Activity in a Colorectal Cancer Murine Model” (J Med Chem, 2019).

One data set has as its system CCD-841CoN. The experiment in a line: Growth inhibition of human CCD-841-CoN cells after 72 hrs by CellTiter-Blue assay. The data set is classed as cell-based. In short, it runs like this: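 3000 cells/well seeded, 20 h at 37 °C. Inhibitor added at final 1–100 μM, then 72 h at 37 °C. Viability read by CellTiter-Blue after 4 h at 37 °C, fluorescence 560 nm excitation/590 nm emission. GI50 derived.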
A general note: The colour change of resazurin is a common sign of viable cells or microbes.

In data set [1] the target is T1, NAD-dependent protein deacetylase sirtuin-3, mitochondrial (Homo sapiens, UniProt Q9NTG7).
T1 sequence (Q9NTG7 whole entry): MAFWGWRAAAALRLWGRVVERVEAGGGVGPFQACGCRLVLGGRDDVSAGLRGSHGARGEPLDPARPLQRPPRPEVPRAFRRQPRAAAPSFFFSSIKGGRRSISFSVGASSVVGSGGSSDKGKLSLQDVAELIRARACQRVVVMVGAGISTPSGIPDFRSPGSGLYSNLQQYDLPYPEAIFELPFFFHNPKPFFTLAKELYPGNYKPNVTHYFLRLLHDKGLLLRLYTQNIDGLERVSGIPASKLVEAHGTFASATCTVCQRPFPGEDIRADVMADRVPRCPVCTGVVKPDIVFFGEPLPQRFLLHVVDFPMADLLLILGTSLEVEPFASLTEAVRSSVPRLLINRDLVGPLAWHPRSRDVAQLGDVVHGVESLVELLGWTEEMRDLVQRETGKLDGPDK
Put plainly: Inhibition of human SIRT3 assessed as reduction in deacetylase activity using acetylated H3K9 as substrate preincubated for 15 mins followed by substrate addition and measured after 15 mins by UV-HPLC analysis.

The test system of another data set is HCT-116. Put plainly: Potency index, ratio of TM GI50 to compound GI50 for growth inhibition of human HCT116 cells. The class given is functional.
In a further data set the test system is MDA-MB-231. The experiment in a line: Potency index, ratio of TM GI50 to compound GI50 for growth inhibition of human MDA-MB-231 cells. The data set is classed as functional.
The test system of another data set is MCF7. Put plainly: Potency index, ratio of TM GI50 to compound GI50 for growth inhibition of human MCF7 cells. The class given is functional.
The next data set deals with A549. The experiment in a line: Potency index, ratio of TM GI50 to compound GI50 for growth inhibition of human A549 cells. The data set is classed as functional.

SMILES strings stand for the structures.

For the compound `CCCCCCCCCCNC(=S)NCCCC[C@H](NC(=O)OCc1ccccc1)C(=O)Nc1ccccc1`, halving of growth in the data set on CCD-841CoN (GI50) required 47.4 µM. The half-inhibitory concentration (IC50) (usually the concentration that gives 50% inhibition) in data set [1] was over 200 µM. Further, the RatioGI50 in the data set with HCT-116, with MDA-MB-231, in the data set with MCF7 and with A549 was 2 throughout.
